From PMC2819655 (Bioorganic & medicinal chemistry, 2009)
Changes are numbered by the printed parent chain.

How the values were obtained:
[1] = target: T1, 26S proteasome in MDA-MB-231 cell extract (Homo sapiens, UniProt P28074); experiment: Proteasomal chymotrypsin-like activity in MDA-MB-231 cell extract; type: biochemical; conditions: for change of proteasome inhibitory activity with COMT inhibitor DNC: lysate pre-treated with 10 μM DNC for 20 minutes, Fig. 3B; for inhibition of proteasomal activity: MDA-MB-231 cell lysate with high COMT activity, 1-10 μM, 2 h, Fig. 3A
T1 sequence (P28074 60-263): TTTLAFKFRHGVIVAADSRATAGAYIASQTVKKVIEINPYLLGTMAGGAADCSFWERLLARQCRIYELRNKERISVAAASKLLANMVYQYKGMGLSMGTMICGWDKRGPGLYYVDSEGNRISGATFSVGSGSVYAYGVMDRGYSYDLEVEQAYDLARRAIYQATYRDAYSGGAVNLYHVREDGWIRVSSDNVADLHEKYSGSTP
Outline: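 MDA-MB-231 cell extract (5.7 μg; lysate with high COMT activity) incubated with 20 μM Suc-LLVY-AMC in 20 mM Tris–HCl pH 7.5 with test compound at various concentrations or solvent, 2 h, 37°C. Chymotrypsin-like activity was measured by fluorescence at 355/460 nm. In the COMT-blocked arm, the extract was pre-treated 20 min with 10 μM 3,5-dinitrocatechol, then co-incubated with test compound for 2 h.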

[2] = target: T2, purified rabbit 20S proteasome (Oryctolagus cuniculus, UniProt G1T4Q9); experiment: Inhibition of purified 20S proteasome chymotrypsin-like activity; type: biochemical; conditions: for proteasome inhibition: even at 50 μM, Fig. 2A
T2 sequence (G1T4Q9 60-263): T1 sequence (P28074 60-263) with E197D
Outline: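 Purified rabbit 20S proteasome (35 ng) incubated with 20 μM Suc-LLVY-AMC in 20 mM Tris–HCl pH 7.5, with test compound at various concentrations or solvent, for 2 h at 37°C. Chymotrypsin-like activity was read as fluorogenic substrate hydrolysis at 355 nm excitation and 460 nm emission.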

[3] = system: proteasome chymotrypsin-like activity; conditions: cited from earlier work
[4] = system: cancer cell lines; conditions: a number of cancer cell lines; cited from earlier work
[5] = system: MDA-MB-231 cells; experiment: MTT assay, cell proliferation; type: cell-based, human; conditions: for inhibition of cell proliferation: MDA-MB-231, 25 to 50 μM, 24 h, MTT, Fig. 4; for cell growth inhibition compared to non-acetylated precursors 5 and 7: MDA-MB-231, Fig. 4
Outline: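 MDA-MB-231 cells were grown in RPMI 1640 with 10% FBS and penicillin/streptomycin at 37°C, 5% CO2. Triplicate wells were treated with test compound (25 or 50 μM) for 24 h. The medium was aspirated, then MTT (1 mg/ml) was added for 3 h at 37°C. The formazan was dissolved in DMSO and absorbance read at 540 nm.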

[6] = system: proteasome in MDA-MB-231 cells; experiment: Accumulation of ubiquitinated proteins, Western blotting; type: cell-based, human; conditions: MDA-MB-231, 50 μM, 22 hours, compared with compound 6 and Pro-EGCG (4), Fig. 6
Outline: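 MDA-MB-231 cells (ATCC; RPMI 1640 with 10% FBS, penicillin/streptomycin; 37°C, 5% CO2) exposed to 50 μM test compound for 22 h. Extracted proteins were analysed by Western blot with antibodies against ubiquitinated proteins, with actin as loading reference.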

## O=C(O[C@@H]1Cc2c(O)cc(O)cc2O[C@@H]1c1cc(O)c(O)c(O)c1)c1cc(O)c(O)c(O)c1 [EGCG, (-)-Epigallocatechin-3-gallate, reference compound]
[1]
  change of proteasome inhibitory activity with COMT inhibitor DNC: improved
[2]; Fig. 2
  inhibition of proteasomal chymotryptic activity: potently inhibited
[3]; read-out: IC50, chymotrypsin-like activity of the proteasome in vitro, in vitro
  IC50: 86 to 194 nM

## CC(=O)Oc1cc(OC(C)=O)c2c(c1)O[C@H](c1cc(OC(C)=O)c(OC(C)=O)c(OC(C)=O)c1)[C@H](OC(=O)c1cc(OC(C)=O)c(OC(C)=O)c(OC(C)=O)c1)C2 [compound 4, peracetate of (-)-EGCG]
[4]
  growth inhibitory activity relative to EGCG: enhanced growth inhibitory activity
[3]
  activity as a proteasome inhibitor: not active
[5]
  inhibition of cell proliferation: 0 to 32%

## O=C(O[C@H]1Cc2ccccc2C[C@H]1OC(=O)c1cc(O)c(O)c(O)c1)c1cc(O)c(O)c(O)c1 [compound 5]
[1]
  inhibition of proteasomal activity: 10-16%
  change of proteasome inhibitory activity with COMT inhibitor DNC: improved

## CC(=O)Oc1cc(C(=O)O[C@H]2Cc3ccccc3C[C@H]2OC(=O)c2cc(OC(C)=O)c(OC(C)=O)c(OC(C)=O)c2)cc(OC(C)=O)c1OC(C)=O [compound 6]
[5]
  inhibition of cell proliferation: about 50%
  cell growth inhibition compared to non-acetylated precursors 5 and 7: more potent

## O=C(O[C@H]1Cc2ccccc2C[C@H]1OC(=O)c1cc(O)cc(O)c1)c1cc(O)cc(O)c1 [compound 7]
[1]
  inhibition of proteasomal activity: 18-51%
  change of proteasome inhibitory activity with COMT inhibitor DNC: only slightly increased

## CC(=O)Oc1cc(OC(C)=O)cc(C(=O)O[C@H]2Cc3ccccc3C[C@H]2OC(=O)c2cc(OC(C)=O)cc(OC(C)=O)c2)c1 [compound 8]
[6]
  accumulation of ubiquitinated proteins: higher levels of ubiquitinated proteins
[5]
  inhibition of cell proliferation: 70-79%
  cell growth inhibition compared to non-acetylated precursors 5 and 7: more potent

## O=C(O[C@H]1Cc2ccccc2C[C@H]1O)c1cc(O)c(O)c(O)c1 [compound 16]
[2]
  proteasome inhibition: not active

## O=C(O[C@H]1Cc2ccccc2C[C@H]1O)c1cc(O)cc(O)c1 [compound 21]
[2]
  proteasome inhibition: not active
